Reference: ChEMBL document CHEMBL4014329, “Selective Inhibition of Escherichia coli RNA and DNA Topoisomerase I by Hoechst 33258 Derived Mono- and Bisbenzimidazoles” (J Med Chem, 2017)
≈ marks a conversion by molar mass, not a printed value. Calls of active or inactive are those of the source. The rule behind the calls is not given here.

Columns and labels:
[1] = system: Enterococcus faecium; assay: Antibacterial activity against Enterococcus faecium BM4105RF after 24 hrs by microbroth dilution method; format: functional
In short: (§1)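 Mueller-Hinton broth cultures grown at 37 °C with shaking to log phase, pelleted, resuspended in 0.85% saline to OD625 0.1. Broth microdilution per CLSI guidelines, final inoculum 5 × 10^5 CFU/mL, in triplicate, 24 h at 37 °C. Growth read as OD625. MIC is the lowest concentration giving complete growth inhibition versus untreated controls.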

[2] = system: Staphylococcus epidermidis; assay: Antibacterial activity against Staphylococcus epidermidis ATCC 12384 after 24 hrs by microbroth dilution method; format: functional; conditions: ATCC 12384, 24 h
In short: (§2)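 Microbroth dilution per CLSI guidelines. Organisms grown in Mueller−Hinton broth at 37 °C with shaking to log phase, pelleted, resuspended in 0.85% saline to OD625 0.1. Final inoculum 5 × 10^5 CFU/mL; triplicate; 24 h at 37 °C. OD625 read; MIC = lowest concentration completely inhibiting growth versus untreated controls.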

[3] = system: Staphylococcus aureus; assay: Antibacterial activity against methicillin-resistant Staphylococcus aureus A960649 after 24 hrs by microbroth dilution method; format: functional; conditions: A960649, 24 h; in short: as §1
[4] = system: Escherichia coli; assay: Inhibition of Escherichia coli DNA gyrase using relaxed plasmid pBAD-GFPuv as substrate after 30 mins by agarose gel electrophoresis
[5] = system: Escherichia coli; assay: Inhibition of Escherichia coli RNA topoisomerase 1 using circular RNA as substrate up to 50 uM after 1.5 hrs by SDS-PAGE analysis
In short: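 10 nM E. coli topoisomerase I premixed with reaction buffer and inhibitor diluted in DMSO, then circular RNA substrate added; 1.5 h incubation. Stopped with proteinase K/SDS/EDTA buffer. Trefoil RNA knot product separated from circular substrate on 15% TBE−urea gels and detected by phosphorimaging. DMSO-only control included.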

[6] = system: Staphylococcus aureus; assay: Antibacterial activity against methicillin-resistant Staphylococcus aureus 33591 after 24 hrs by microbroth dilution method; format: functional; conditions: Staphylococcus aureus, 33591, 24 h; in short: as §1
[7] = system: Shigella flexneri; assay: Antibacterial activity against Shigella flexneri 2457NR517 after 24 hrs by microbroth dilution method; format: functional; conditions: 2457NR517, 24 h; in short: as §1
[8] = system: Escherichia coli; assay: Antibacterial activity against Escherichia coli ATCC 25922 after 24 hrs by microbroth dilution method; format: functional; conditions: ATCC 25922, 24 h; in short: as §2
[9] = system: Acinetobacter baumannii; assay: Antibacterial activity against Acinetobacter baumannii ATCC 19606 after 24 hrs by microbroth dilution method; format: functional; conditions: ATCC 19606 = CIP 70.34 = JCM 6841, 24 h; in short: as §2
[10] = system: Pseudomonas aeruginosa; assay: Antibacterial activity against Pseudomonas aeruginosa ATCC 27853 after 24 hrs by microbroth dilution method; format: functional; conditions: ATCC 27853, 24 h; in short: as §2
[11] = system: Klebsiella pneumoniae; assay: Antibacterial activity against Klebsiella pneumoniae NR15410 after 24 hrs by microbroth dilution method; format: functional; conditions: NR15410, 24 h; in short: as §2
[12] = system: Enterobacter cloacae; assay: Antibacterial activity against Enterobacter cloacae ATCC 13047 after 24 hrs by microbroth dilution method; format: functional; conditions: ATCC 13047, 24 h; in short: as §2
[13] = system: Citrobacter freundii; assay: Antibacterial activity against Citrobacter freundii 4747CFAA after 24 hrs by microbroth dilution method; format: functional; in short: as §2
[14] = system: DU-145; assay: Cytotoxicity against human DU145 cells after 48 hrs by SRB assay; format: cell-based; conditions: for Activity: human, du-145, 48 h; for IC50: Homo sapiens, DU-145, 48 h
In short: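 Cells cultured per ATCC protocols, seeded and grown 24 h (37 °C, 5% CO2), then treated in triplicate at final 20, 10, 5, 2.5, 1.25, 0.625 and 0.0625 μM for 48 h. Fixed with cold TCA (16% final, 4 °C, 1 h), stained with SRB in 1% acetic acid, dye solubilized in 10 mM Tris base, A560 read. IC50 derived; study in duplicate.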

[15] = system: Enterococcus faecalis; assay: Antibacterial activity against Enterococcus faecalis ATCC 29212 after 24 hrs by microbroth dilution method; format: functional; conditions: ATCC 29212, 24 h; in short: as §2
[16] = system: Staphylococcus aureus; assay: Antibacterial activity against Staphylococcus aureus ATCC 33591 after 24 hrs by microbroth dilution method; format: functional; conditions: ATCC 33591, 24 h; in short: as §2
[17] = system: Staphylococcus aureus; assay: Antibacterial activity against Staphylococcus aureus ATCC 29213 after 24 hrs by microbroth dilution method; format: functional; conditions: ATCC 29213, 24 h; in short: as §2
[18] = Inhibition of Escherichia coli DNA topoisomerase 1 using plasmid pBAD-GFPuv as substrate after 15 mins by agarose gel electrophoresis
In short: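 E. coli topoisomerase I at 6 nM relaxing 150 ng supercoiled pBAD-GFPuv. 15 min at 37 °C, phenol-stopped, 1% agarose gel, ethidium stain. IC50 is the concentration leaving 50% DNA supercoiled; three independent determinations.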

[19] = molecular target: T1, DNA topoisomerase 1 (Homo sapiens, UniProt P11387); assay: Inhibition of human DNA topoisomerase 1 using plasmid pBAD-GFPuv as substrate after 30 mins by agarose gel electrophoresis
T1 sequence (P11387 whole entry): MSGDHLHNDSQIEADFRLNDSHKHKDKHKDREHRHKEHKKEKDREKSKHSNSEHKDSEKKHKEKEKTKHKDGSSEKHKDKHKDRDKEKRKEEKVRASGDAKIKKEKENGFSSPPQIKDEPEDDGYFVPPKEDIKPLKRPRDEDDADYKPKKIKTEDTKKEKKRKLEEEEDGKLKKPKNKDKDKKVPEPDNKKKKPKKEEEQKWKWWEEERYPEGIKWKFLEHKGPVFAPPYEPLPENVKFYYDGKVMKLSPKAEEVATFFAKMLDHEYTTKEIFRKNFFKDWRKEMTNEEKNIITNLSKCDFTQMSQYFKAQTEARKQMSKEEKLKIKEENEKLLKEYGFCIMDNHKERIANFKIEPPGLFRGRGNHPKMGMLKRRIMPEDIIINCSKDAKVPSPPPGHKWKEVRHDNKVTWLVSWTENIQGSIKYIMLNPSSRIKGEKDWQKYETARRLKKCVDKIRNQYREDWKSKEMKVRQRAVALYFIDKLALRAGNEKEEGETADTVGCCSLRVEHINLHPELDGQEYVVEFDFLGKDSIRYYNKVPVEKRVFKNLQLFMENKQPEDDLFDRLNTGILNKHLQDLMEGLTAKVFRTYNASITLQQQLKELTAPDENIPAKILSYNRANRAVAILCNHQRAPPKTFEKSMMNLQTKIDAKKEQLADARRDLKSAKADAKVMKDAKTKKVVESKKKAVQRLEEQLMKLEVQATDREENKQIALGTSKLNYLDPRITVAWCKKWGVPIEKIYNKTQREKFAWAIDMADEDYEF

[20] = Binding affinity to dA60.dT60 B-DNA duplex (unknown origin) assessed as change in melting temperature at 10 uM by UV-vis spectrophotometric analysis
In short: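 UV melting of dA60·dT60 at 1 μM/duplex with compound at 10 μM. Buffer 10 mM sodium cacodylate, 0.1 mM EDTA, 100 mM NaCl, pH 7.0; duplex pre-annealed from 95 °C. Compound stocks in DMSO diluted into buffer. Heating at 0.2 °C/min, monitored at 260 nm, points every 1.0 °C; Tm taken from derivatives.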

[21] = system: Escherichia coli; assay: Antibacterial activity against Escherichia coli K-12 after 24 hrs by microbroth dilution method; format: functional; conditions: K-12, 24 h; in short: as §2
[22] = Binding affinity to dA60.dT60 B-DNA duplex (unknown origin) assessed as induction of biphasic transition at <5 uM by UV-vis spectrophotometric analysis

SMILES | MIC [1] | MIC [2] | MIC [3] | inhibition [4] | inhibition [5] | MIC [6] | MIC [7] | MIC [8] | MIC [9] | MIC [10] | MIC [11] | MIC [12] | MIC [13] | Activity [14] | MIC [15] | MIC [16] | MIC [17] | ΔTm [20] | MIC [21] | Activity [22] | further results
C#CCCCCOc1ccc(-c2nc3ccc(-c4nc5ccc(N6CCN(C)CC6)cc5[nH]4)cc3[nH]2)cc1 | 1 to 2 µg/mL (≈ 1.98 to 3.96 µM) | 1 to 2 µg/mL (≈ 1.98 to 3.96 µM) | 4 µg/mL (≈ 7.93 µM) | inactive | inactive | 4 µg/mL (≈ 7.93 µM) | 8 µg/mL (≈ 15.9 µM) | 8 to 16 µg/mL (≈ 15.9 to 31.7 µM) | 16 µg/mL (≈ 31.7 µM) | 16 µg/mL (≈ 31.7 µM) | > 32 µg/mL | > 32 µg/mL | > 32 µg/mL | Toxic |  |  |  |  |  |  | 
C#CCOCCCCCCOc1ccc(-c2nc3ccc(-c4nc5ccc(N6CCN(C)CC6)cc5[nH]4)cc3[nH]2)cc1 | > 32 µg/mL | > 32 µg/mL | > 32 µg/mL |  | inactive | > 32 µg/mL | > 32 µg/mL | 16 to 32 µg/mL (≈ 28.4 to 56.9 µM) | > 32 µg/mL | 16 to 32 µg/mL (≈ 28.4 to 56.9 µM) | > 32 µg/mL | > 32 µg/mL | > 32 µg/mL | Toxic | 16 to 32 µg/mL (≈ 28.4 to 56.9 µM) | 16 to 32 µg/mL (≈ 28.4 to 56.9 µM) | 16 to 32 µg/mL (≈ 28.4 to 56.9 µM) | 18.3 °C | 8 µg/mL (≈ 14.2 µM) | Active | IC50 [18]: 3.2 µM; IC50 [19]: > 50 µM
C#CCOc1ccc(-c2nc3ccc(-c4nc5ccc(N6CCN(C)CC6)cc5[nH]4)cc3[nH]2)cc1 | 1 to 2 µg/mL (≈ 2.16 to 4.32 µM) | 1 to 2 µg/mL (≈ 2.16 to 4.32 µM) | 1 to 2 µg/mL (≈ 2.16 to 4.32 µM) | inactive | inactive |  | 1 to 2 µg/mL (≈ 2.16 to 4.32 µM) | 8 µg/mL (≈ 17.3 µM) | > 32 µg/mL | 16 µg/mL (≈ 34.6 µM) | > 32 µg/mL | 32 µg/mL (≈ 69.2 µM) | 4 µg/mL (≈ 8.65 µM) | Toxic |  |  |  |  |  |  | 
CN1CCN(c2ccc3nc(-c4ccc5nc(-c6ccc(O)cc6)[nH]c5c4)[nH]c3c2)CC1.Cl.Cl.Cl |  |  |  |  |  |  |  | 8 to 16 µg/mL |  | 8 µg/mL |  |  |  |  | 16 to 32 µg/mL | 16 to 32 µg/mL | > 32 µg/mL |  | 8 µg/mL |  | IC50 [14]: > 10 µM
CN1CCN(c2ccc3nc(-c4ccc(OCc5cn(CCCCN=[N+]=[N-])nn5)cc4)[nH]c3c2)CC1 | > 32 µg/mL | > 32 µg/mL | > 32 µg/mL |  | inactive | > 32 µg/mL | > 32 µg/mL | 16 µg/mL (≈ 32.9 µM) | > 32 µg/mL | 16 µg/mL (≈ 32.9 µM) | > 32 µg/mL | > 32 µg/mL | > 32 µg/mL |  | 16 to 32 µg/mL (≈ 32.9 to 65.8 µM) | 16 µg/mL (≈ 32.9 µM) | 16 to 32 µg/mL (≈ 32.9 to 65.8 µM) | 0.5 °C | 16 µg/mL (≈ 32.9 µM) | Active | IC50 [18]: 21.5 µM; IC50 [19]: > 50 µM
COC(=O)c1cc(N2CCN(C)CC2)cc2[nH]c(-c3ccc(O)cc3)nc12 | > 32 µg/mL | > 32 µg/mL | > 32 µg/mL |  |  | > 32 µg/mL | > 32 µg/mL | 16 µg/mL (≈ 43.7 µM) | > 32 µg/mL | 16 µg/mL (≈ 43.7 µM) | > 32 µg/mL | > 32 µg/mL | > 32 µg/mL |  | 16 to 32 µg/mL (≈ 43.7 to 87.3 µM) | 16 to 32 µg/mL (≈ 43.7 to 87.3 µM) | 16 to 32 µg/mL (≈ 43.7 to 87.3 µM) | 0 °C | 16 µg/mL (≈ 43.7 µM) | Active | 
C#CCOCCOCCOCCOCCOCCOCCOc1ccc(-c2nc3ccc(-c4nc5ccc(N6CCN(C)CC6)cc5[nH]4)cc3[nH]2)cc1 | ≥ 32 µg/mL | 16 to 32 µg/mL (≈ 22 to 44 µM) | > 32 µg/mL |  | inactive | > 32 µg/mL | ≥ 32 µg/mL | 16 to 32 µg/mL (≈ 22 to 44 µM) | > 32 µg/mL | 16 to 32 µg/mL (≈ 22 to 44 µM) | > 32 µg/mL | > 32 µg/mL | > 32 µg/mL |  | 16 to 32 µg/mL (≈ 22 to 44 µM) | 16 to 32 µg/mL (≈ 22 to 44 µM) | 16 to 32 µg/mL (≈ 22 to 44 µM) | 13.1 °C | 2 to 4 µg/mL (≈ 2.75 to 5.5 µM) | Active | IC50 [18]: > 50 µM; IC50 [14]: > 10 µM
C#CCOCCCCOc1ccc(-c2nc3ccc(-c4nc5ccc(N6CCN(C)CC6)cc5[nH]4)cc3[nH]2)cc1 | 1 to 2 µg/mL (≈ 1.87 to 3.74 µM) | 4 µg/mL (≈ 7.48 µM) | 1 to 2 µg/mL (≈ 1.87 to 3.74 µM) | inactive | inactive | 1 µg/mL (≈ 1.87 µM) | 4 µg/mL (≈ 7.48 µM) | 8 to 16 µg/mL (≈ 15 to 29.9 µM) | 8 µg/mL (≈ 15 µM) | 16 µg/mL (≈ 29.9 µM) | > 32 µg/mL | > 32 µg/mL |  | Toxic |  |  |  |  |  |  | 
